Assay results reported in the RNAGym collection of RNA variant scans (doi:10.1038/s41586-018-0170-7).

B1: tRNA (parent)
chain: GUUCCGUUGGCGUAAUGGUAACGCGUCUCCCUCCUAAGGAGAAGACUGCGGGUUCGAGUCCCGUACGGAACG

Variants of: B1
Test: yeast fitness, log relative to wild type (ln ratio); higher = fitter; tRNA-Arg(CCU), competitive growth, 37 C, 1 M NaCl
Procedure, shortened: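 In BY4742 missing the chromosomal gene, a combinatorial tRNA-Arg(CCU) variant library was maintained on a HIS3 centromeric plasmid. Selection ran ~6.5 generations (~26.5 h) in SC-HIS 1M NaCl at 37 °C, following 4 generations in SC-HIS at 30 °C, with three outputs per input and variant counts by 125 bp paired-end Illumina sequencing. Fitness is the natural log of a genotype's generations relative to the wild type's, with generations taken as inverse-variance-weighted, OD-scaled log2 output/input frequency.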

| Variant | yeast fitness (ln) |
| --- | --- |
| G6A A43C C66U A70G | -0.128 |
| G6A C27U C46U C71U | -0.176 |
| G6A A43C A70G | -0.223 |
| G6A A43C A70U | -0.143 |
| U2G G6U C66A A69G A70G C71U | -0.158 |
| G6A C46U C66A A69G A70G C71U | -0.185 |
| G6A C27U A43C C46U C66A C71U | -0.328 |
| G6A A43C C46U C66A A69G A70U | -0.317 |
| G6A C27U C66A A70G | -0.136 |
| G6A C27U C66A A70U | -0.107 |
| U2G G6U C27U C46U C66A A70G | -0.376 |
| U2G G6U C27U C46U C66A A70U | -0.0141 |
| U2G G6U C27U C46U A69G A70U C71U | -0.387 |
| U2G G6U C46U C66A A70U | 0.00118 |
| U2G G6U C46U C66A A70G | -0.0357 |
| G6A C27U A69G A70G C71U | -0.265 |
| G6A C27U A43C C66U C71U | -0.264 |
| G6A A43C C46U C66U A69G | -0.0394 |
| G6A A43C C66U | -0.0381 |
| G6A C27U C66U A69G A70U C71U | -0.462 |
| G6A C27U A43C C46U C66A A70U C71U | -0.346 |

| Variant | yeast fitness (ln) |
| --- | --- |
| U2G G6U C46U C66U A70U | -0.0168 |
| U2G G6U C46U C66U A70G | -0.137 |
| U2G G6U C27U C46U C66U A69G A70U C71U | -0.336 |
| G6A A69G C71U | -0.134 |
| G6A A43C C46U C66A A70G | -0.144 |
| G6A A43C C46U C66A A70U | -0.119 |
| G6A C27U C46U C66A C71U | -0.148 |
| G6A C27U A43C C46U C66U A69G | -0.188 |
| U2G G6U C27U C66A A70G C71U | -0.239 |
| U2G G6U C27U A70U C71U | -0.227 |
| U2G G6U C27U C66U A69G A70G C71U | -0.273 |
| G6A A70U C71U | -0.14 |
| G6A C27U C46U C66U A69G A70U C71U | -0.302 |
| U2G G6U C66U C71U | -0.203 |
| G6A C27U C46U C66A A70G C71U | -0.252 |
| U2G G6U C27U C46U A69G C71U | -0.205 |
| G6A C27U A43C C66U A70U C71U | -0.441 |
| G6A C46U A70G C71U | -0.145 |
| G6A C27U C66A A69G A70G C71U | -0.288 |
| U2G G6U C46U A69G A70G C71U | -0.217 |
| U2G G6U C46U C66A A69G A70U C71U | -0.646 |

| Variant | yeast fitness (ln) |
| --- | --- |
| U2G G6U C27U C46U C66A A70U C71U | -0.143 |
| U2G G6U C27U C46U A69G A70G C71U | -0.268 |
| G6A A43C A69G C71U | -0.29 |
| G6A A43C C46U C66A A69G A70G C71U | -0.207 |
| U2G G6U C27U C66A A69G A70G | -0.145 |
| U2G G6U C27U C66A A69G A70U | -0.0809 |
| G6A C27U A43C C66U A69G C71U | -0.368 |
| G6A A43C C46U C71U | -0.117 |
| G6A A43C C66U C71U | -0.335 |
| U2G G6U C27U C46U C66U A69G | -0.258 |
| G6A C27U A43C C46U C66A A69G A70U C71U | -0.471 |
| U2G G6U C27U C46U C66U A70G C71U | -0.261 |
| G6A C27U A70U C71U | -0.227 |
| U2G G6U C27U C46U | -0.1 |
| U2G G6U C27U C46U C66U A69G A70G | -0.277 |
| U2G G6U C27U C46U C66U A69G A70U | -0.238 |
| G6A C27U A43C C66A A69G A70U C71U | -0.54 |
| U2G G6U C27U C46U C66A C71U | -0.147 |
| U2G G6U C27U C46U C66U A70U C71U | -0.312 |
| G6A C27U A43C C46U C66U A69G A70G C71U | -0.28 |
| G6A C46U A69G A70U C71U | -0.218 |

| Variant | yeast fitness (ln) |
| --- | --- |
| U2G G6U C27U C66U | -0.233 |
| U2G G6U C27U C66A | -0.0883 |
| G6A C27U C66A A69G A70U | -0.243 |
| U2G G6U C66U A70G | -0.154 |
| U2G G6U C66U A70U | -0.0342 |
| G6A C27U C66U A70G C71U | -0.249 |
| U2G G6U C27U A70G | -0.211 |
| U2G G6U C27U A70U | -0.397 |
| G6A A43C C66U A69G A70U | -0.3 |
| G6A A43C C66U A69G A70G | -0.35 |
| G6A A70G | -0.194 |
| G6A A70U | -0.0535 |
| G6A A43C C46U C66A A70U C71U | -0.312 |
| U2G G6U C27U C46U A70G C71U | -0.262 |
| G6A C27U A43C C66U A69G | -0.373 |
| G6A C46U A70U C71U | -0.15 |
| U2G G6U C46U C66A A69G A70G C71U | -0.164 |
| U2G G6U C27U C66U A69G C71U | -0.427 |
| G6A A43C C66A A70U | -0.188 |
| G6A A43C C66A A70G | -0.154 |
| G6A C27U A70U | -0.17 |
